Measured values reported in ChEMBL document CHEMBL2029224, “Prenylation at the indole ring leads to a significant increase of cytotoxicity of tryptophan-containing cyclic dipeptides” (Bioorg Med Chem Lett, 2012).
Values after ≈ are worked out from the molar mass of the structure shown.

Experiments:
Assay type in all cases: functional, cell-based
A2780 [1] = assay: Cytotoxicity against human cisplatin resistant A2780 cells after 72 hrs by MTT assay; settings: A2780, 72 h
In short: (§1)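 Cells kept in RPMI 1640 with 10% FCS and penicillin/streptomycin at 37 °C, 5% CO2, grown to 80% confluency. Seeded at 30,000 cells/well (K562) or 8,000 cells/well (A2780 sens and cisplatin-resistant CisR). After 24 h, exposed to increasing concentrations for 72 h. MTT added, formazan dissolved in DMSO, absorbance read at 544/690 nm. Viability relative to untreated cells (100%), triplicates, IC50.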

A2780 [2] = assay: Cytotoxicity against human cisplatin sensitive A2780 cells after 72 hrs by MTT assay; settings: A2780, 72 h; in short: as §1
K562 = assay: Cytotoxicity against human K562 cells after 72 hrs by MTT assay; settings: K562, 72 h; in short: as §1
[3] = Cytotoxicity against mouse tsFT210 cells

`O=C1N[C@@H](Cc2c[nH]c3ccccc23)C(=O)N[C@H]1Cc1ccccc1` gave an IC50 (A2780 [1]) of over 100 µM, an IC50 (A2780 [2]) of over 100 µM and an IC50 (K562) of over 100 µM.

Work on `O=C1N[C@@H](Cc2c[nH]c3ccccc23)C(=O)N[C@H]1Cc1c[nH]c2ccccc12` yielded an IC50 (A2780 [1]) of over 100 µM, an IC50 (A2780 [2]) of over 100 µM and an IC50 (K562) of over 100 µM.

For `O=C1N[C@@H](Cc2c[nH]c3ccccc23)C(=O)N[C@H]1Cc1ccc(O)cc1`, the IC50 (A2780 [1]) was over 100 µM, the IC50 (A2780 [2]) was over 100 µM and the IC50 (K562) was over 100 µM.

In the case of `O=C1N[C@@H](Cc2c[nH]c3ccccc23)C(=O)N2CCC[C@H]12`, the IC50 (A2780 [1]) is reported as over 100 µM, the IC50 (A2780 [2]) is reported as over 100 µM and the IC50 (K562) is reported as over 100 µM.

Work on `O=C1N[C@H](Cc2c[nH]c3ccccc23)C(=O)N2CCC[C@@H]12` yielded an IC50 (A2780 [1]) of over 100 µM, an IC50 (A2780 [2]) of over 100 µM and an IC50 (K562) of over 100 µM.

Molecule `O=C1N[C@H](Cc2c[nH]c3ccccc23)C(=O)N2CCC[C@H]12` has an IC50 (A2780 [1]) of over 100 µM, an IC50 (A2780 [2]) of over 100 µM and an IC50 (K562) of over 100 µM.

Molecule `C[C@@H]1NC(=O)[C@H](Cc2c[nH]c3ccccc23)NC1=O` has an IC50 (A2780 [1]) of over 100 µM, an IC50 (A2780 [2]) of over 100 µM and an IC50 (K562) of over 100 µM.

With `C[C@H]1NC(=O)[C@H](Cc2c[nH]c3ccccc23)NC1=O` the IC50 (A2780 [1]) was over 100 µM, the IC50 (A2780 [2]) was over 100 µM and the IC50 (K562) was over 100 µM.

`C[C@H]1NC(=O)[C@@H](Cc2c[nH]c3ccccc23)NC1=O` showed an IC50 (A2780 [1]) of over 100 µM, an IC50 (A2780 [2]) of over 100 µM and an IC50 (K562) of over 100 µM.

`C[C@@H]1NC(=O)[C@@H](Cc2c[nH]c3ccccc23)NC1=O` showed an IC50 (A2780 [1]) of over 100 µM, an IC50 (A2780 [2]) of over 100 µM and an IC50 (K562) of over 100 µM.

Molecule `O=C1N[C@@H](Cc2c[nH]c3ccccc23)C(=O)N[C@H]1Cc1c[nH]cn1` has an IC50 (A2780 [1]) of over 100 µM, an IC50 (A2780 [2]) of over 100 µM and an IC50 (K562) of over 100 µM.

In the case of `CC(C)=CCc1[nH]c2ccccc2c1C[C@@H]1NC(=O)CNC1=O`, the IC50 (A2780 [1]) is reported as 85.2 µM, the IC50 (A2780 [2]) is reported as 82.4 µM and the IC50 (K562) is reported as 16.7 µM.

In the case of `CC(C)=CCc1[nH]c2ccccc2c1C[C@@H]1NC(=O)[C@H](CC(C)C)NC1=O`, the IC50 (A2780 [1]) is reported as 75 µM, the IC50 (A2780 [2]) is reported as 92.6 µM and the IC50 (K562) is reported as 30.1 µM.

`CC(C)=CCc1[nH]c2ccccc2c1C[C@@H]1NC(=O)[C@H](Cc2c[nH]c3ccccc23)NC1=O` showed an IC50 (A2780 [1]) of 80.8 µM, an IC50 (A2780 [2]) of 89.7 µM and an IC50 (K562) of 29.8 µM.

`CC(C)=CCc1[nH]c2ccccc2c1C[C@@H]1NC(=O)[C@H](Cc2ccc(O)cc2)NC1=O` showed an IC50 (A2780 [1]) of 83.3 µM, an IC50 (A2780 [2]) of 89.8 µM and an IC50 (K562) of 31.6 µM.

In the case of `CC(C)=CCc1[nH]c2ccccc2c1C[C@@H]1NC(=O)[C@H](Cc2ccccc2)NC1=O`, the IC50 (A2780 [1]) is reported as 81.6 µM, the IC50 (A2780 [2]) is reported as 87 µM and the IC50 (K562) is reported as 70.4 µM.

In the case of `CC(C)=CCc1[nH]c2ccccc2c1C[C@@H]1NC(=O)[C@H](C)NC1=O`, the IC50 (A2780 [1]) is reported as 82.2 µM, the IC50 (A2780 [2]) is reported as 89.8 µM and the IC50 (K562) is reported as 35.2 µM.

Molecule `CC(C)=CCc1[nH]c2ccccc2c1C[C@@H]1NC(=O)[C@@H](C)NC1=O` has an IC50 (A2780 [1]) of 77 µM, an IC50 (A2780 [2]) of 77.2 µM and an IC50 (K562) of 34.5 µM.

Work on `CC(C)=CCc1[nH]c2ccccc2c1C[C@H]1NC(=O)[C@@H](C)NC1=O` yielded an IC50 (A2780 [1]) of 81.1 µM, an IC50 (A2780 [2]) of 85 µM and an IC50 (K562) of 34.7 µM.

In the case of `CC(C)=CCc1[nH]c2ccccc2c1C[C@H]1NC(=O)[C@H](C)NC1=O`, the IC50 (A2780 [1]) is reported as 84.3 µM, the IC50 (A2780 [2]) is reported as 86.2 µM and the IC50 (K562) is reported as 35.3 µM.

For `CC(C)=CCc1[nH]c2ccccc2c1C[C@@H]1NC(=O)[C@H](Cc2c[nH]cn2)NC1=O`, the IC50 (A2780 [1]) was 91.7 µM, the IC50 (A2780 [2]) was 91.8 µM and the IC50 (K562) was 32.2 µM.

Molecule `O=C1CNC(=O)[C@H](Cc2c[nH]c3ccccc23)N1` has an IC50 (A2780 [1]) of over 100 µM, an IC50 (A2780 [2]) of over 100 µM and an IC50 (K562) of over 100 µM.

`CC(C)=CCc1[nH]c2ccccc2c1C[C@H]1NC(=O)[C@H]2CCCN2C1=O` showed an IC50 (A2780 [1]) of 85.6 µM, an IC50 (A2780 [2]) of 93.1 µM and an IC50 (K562) of 30.9 µM.

Molecule `CC(C)=CCc1[nH]c2ccccc2c1C[C@H]1NC(=O)[C@@H]2CCCN2C1=O` has an IC50 (A2780 [1]) of 87.8 µM, an IC50 (A2780 [2]) of 100 µM and an IC50 (K562) of 40.4 µM.

In the case of `CC(C)C[C@@H]1NC(=O)[C@H](Cc2c[nH]c3ccccc23)NC1=O`, the IC50 (A2780 [1]) is reported as over 100 µM, the IC50 (A2780 [2]) is reported as over 100 µM and the IC50 (K562) is reported as over 100 µM.

Molecule `CC(C)=CCc1[nH]c2ccccc2c1C[C@@H]1NC(=O)[C@H]2CCCN2C1=O` has an IC50 (A2780 [1]) of 92 µM, an IC50 (A2780 [2]) of 106 µM and an IC50 (K562) of 34.7 µM.

For `O=C1N[C@@H](Cc2c[nH]c3ccccc23)C(=O)N2CCC[C@@H]12` [BREVIANAMIDE F], the IC50 (A2780 [1]) was over 100 µM, the IC50 (A2780 [2]) was over 100 µM and the IC50 (K562) was over 100 µM.

`CC(C)=CCc1[nH]c2ccccc2c1C[C@@H]1NC(=O)[C@@H]2CCCN2C1=O` [TRYPROSTATIN B] showed an IC50 (A2780 [1]) of 85.9 µM, an IC50 (A2780 [2]) of 82.8 µM and an MIC [3] of 4.4 µM (≈ 1.55 µg/mL). The IC50 ([3]; tsFT210) was 18.8 µM and the IC50 (K562) was 21.1 µM.
